# Source: PubChem BioAssay (several laboratories)
# In the library only some 2.2% were active in any assay of this set; here they are far more common.
# Ba/F3 V617F tox: reduced viability of JAK2V617F-dependent Ba/F3 cells, primary screen, JAK2V617F inhibitor project, cell-based, Ba/F3 EpoR-JAK2V617F, luminescence | 220,000 compounds, 1.1% hits | inhibition, % at 5.6 µM | ATP luminescence;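 active = inhibition above the campaign mean plus 3 SD over all tested compounds, cut at about 24% in these data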;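 also: cytokine-independent growth of Ba/F3 cells driven by EpoR plus mutant JAK2; 0% = DMSO-treated cells and 100% = JAK inhibitor I control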
# APP transl inh: inhibitors of APP translation via 5'UTR reporter, primary screen, APP 5'UTR luciferase, SH-SY5Y cells | 190,000 compounds, 0.82% hits | inhibition, % at 2 µM | SH-SY5Y APP 5'UTR-luciferase reporter, luminescence | AID 1285, 2008;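 active = inhibition above a set limit, derived from the sample mean plus 3 SD, cut at about 45% in these data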
# BaF3 tox: parental Ba/F3 cell viability inhibition, counter-screen for JAK2V617F inhibitor project, murine pro-B, CellTiter-Glo luminescence. CellTiter-Glo ATP luminescence. inhibition, % at 5.6 µM. 220,000 compounds, 1.1% hits. AID 1486, 2009;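 active = inhibition above a per-campaign cutoff, the mean inhibition of all tested compounds plus 3 SD, cut at about 27% in these data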;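 also: 0% = DMSO wells and 100% = JAK Inhibitor I control wells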
# IEC-6 tox: cytotoxicity in IEC-6 intestinal epithelial cells, primary screen, cytotoxicity control for KLF5 inhibitor project, cell-based, luminescence; IEC-6 cytotoxicity, luminescence viability; inhibition, % at 5 µM; 290,000 compounds, 0.78% hits; in the data active = inhibition above about 22%;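 also: 0% = plate median of test compound wells and 100% = cytotoxic reference compound wells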
# MT stabilize HCS: microtubule stabilizers in HeLa cells, primary screen, imaging, high-content imaging | HeLa tubulin immunostaining HCS, 24 h; share of cells brighter than vehicle mean+2SD | % tubulin-high responders, % at 10 µM | 200,000 compounds, 0.83% hits;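 active = plate Z-score above 3 for both tubulin-high and condensed-nucleus cell shares, with cell loss under 80%, at 10 µM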;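 also: anti alpha tubulin signal scored within the nucleus-defined area of each cell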
# b-catenin transl: modulators of beta-catenin nuclear translocation, primary screen, imaging, HeLa cells, immunofluorescence, high-content; nuclear translocation activity, % at 5 µM; 190,000 compounds, 0.3% hits;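 active = nuclear translocation activity above 50% at 5 µM, with a well cell count of 50 or more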;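 also: per-cell ratio of nuclear to cytoplasmic median beta-catenin stain intensity; plate controls were DMSO negative control for no effect and GSK-3 inhibitor IX positive control for full effect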
#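 Test system: human HeLa cell line; Doses: 5 µM primary, 0.02–20 µM confirmation; Incubation: 24 h compound exposure, 37°C; Detection: beta-catenin immunofluorescence imaging with DAPI; Read-out: beta-catenin nuclear/cytoplasmic ratio, % activation.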
# Starred values were filed as active, the others as inactive; nt = no result shown.
SMILES,Ba/F3 V617F tox,APP transl inh,BaF3 tox,IEC-6 tox,MT stabilize HCS,b-catenin transl
CCC(=O)c1ccc(OCC(O)Cn2c(C)nc3ccccc32)cc1 (centres undefined),42*,-8,44*,6,4,0
COc1ccc(S(=O)(=O)Nc2ccccc2-c2nnn(CC(=O)Nc3ccccc3OC)n2)cc1,-2,-9,4,-7,14*,0
O=C(Cn1c(-c2ccccc2)c[n+]2ccsc12)c1ccc([N+](=O)[O-])cc1,5,-33,15,2,3,0
CN(C)c1ccc(C(=S)N2CCCC2)cc1Br,nt,nt,nt,0,nt,nt
O=C(c1ccccn1)N1CCCC(N2CCN(c3ccccc3)CC2)C1 (centres undefined),nt,nt,nt,1,nt,nt
CCN(CC)CCSc1nnc2c3cc(C)ccc3n(Cc3ccccc3)c2n1,25*,nt,33*,2,nt,1
COc1cccc(/C=N/Nc2ccc(C(=O)O)cc2)c1O,1,80*,3,-5,2,-1
C=CCN(CC=C)Cc1c(O)ccc2c(=O)c(-c3ccccc3)coc12,nt,nt,nt,-3,nt,nt
O=C(Nn1cnnc1)c1ccc(Cl)c(Cl)c1,nt,nt,nt,-6,nt,nt
CC(=O)N1c2ccc(S(=O)(=O)N3CCCCC3)cc2CC1C(=O)NCc1cccc(Cl)c1 (centres undefined),nt,nt,nt,4,nt,nt
N#CC(C#N)=C1C=CC=CN1/C(=C\c1ccco1)C(=O)c1ccc(-c2ccccc2)cc1,22,92*,2,2,5,0
COc1cc2c(cc1OC)C(C)N(C(C)=O)CC2 (centres undefined),-4,-1,3,2,3,1
Cc1cc(N2CCN(Cc3cn(C)nc3-c3ccccc3F)CC2)cc(C)n1,15,81*,13,28*,21*,69*
CCN(CCNCC(O)COc1ccccc1C(C)C)c1cccc(C)c1 (centres undefined),nt,nt,nt,-1,nt,nt
CCOC(=O)C(=Cc1cc(=O)c(OC)co1)C(=O)OCC,0,12,0,1,25*,0
CC(=O)NNC(=O)c1[nH]c2ccc(Cl)cc2c1-c1ccccc1,-1,nt,-1,-4,nt,2
CCn1cc(CNC(=O)CCSc2nc(-c3ccco3)cc(C(F)(F)F)n2)cn1,0,9,5,1,43*,-1
COc1cc(OC)cc(-c2nnc(SCC(=O)Nc3cc(C)on3)o2)c1,1,-8,95*,-5,3,nt
Cc1ccc(/C=N/NC(=O)C2CC(=O)N(c3ccccc3)C2)s1 (centres undefined),0,8,-6,13,9,57*
O=C(NCc1ccccc1Cl)c1ccc(CS(=O)Cc2ccc(Cl)cc2)o1 (centres undefined),nt,nt,nt,1,nt,nt
NC(=O)Nc1ccc(Nc2ccccc2)cc1,2,nt,0,-1,nt,2
O=C(O)CN1C(=O)/C(=C\C(Br)=C\c2ccccc2)SC1=S,nt,nt,nt,-12,nt,nt
COC(=O)c1scc(C)c1NC(=O)c1ccccc1F,nt,nt,nt,1,nt,nt
O=C(O)CCCn1cc(NC(=O)c2sc3ccccc3c2Cl)cn1,nt,nt,nt,2,nt,nt
COc1ccc(C2NC(=S)NC(C)=C2C(=O)Nc2ccccn2)cc1 (centres undefined),1,-12,10,-6,9.2*,2
SMILES,Ba/F3 V617F tox,APP transl inh,BaF3 tox,IEC-6 tox,MT stabilize HCS,b-catenin transl
O=C(c1ccccc1)c1nn(-c2ccc(Cl)cc2)c(=O)cc1C(F)(F)F,19,-6,30*,2,3,nt
Cc1cc(N2CCCC2)ccc1NC(=O)COc1cccc(C(F)(F)F)c1,nt,nt,nt,-1,nt,nt
COP(=O)(OC)c1nc(-c2cccc3ccccc23)oc1N1CCOCC1,-1,-28,28*,5,2,-4
COc1ccc(S(=O)(=O)N(CC(=O)NCC2CCCO2)C2CCCCC2)cc1OC (centres undefined),nt,nt,nt,-4,nt,nt
Nc1c(Cl)ncnc1N/N=C/c1ccnc2ccccc12,1,-24,6,1,1,0
CCCN1CCCc2cc(CN)ccc21,63*,0,63*,6,2,0
Cc1cc(N2CCN(Cc3cn(C)nc3-c3cccc(Cl)c3)CC2)cc(C)n1,2,60*,2,11,17,73*
O=C(NC1CCCC1)c1cc(=O)[nH]c2ccccc12,nt,nt,nt,-3,nt,nt
COc1ccc2c(c1)C1C=CCC1C(c1cc3c(cc1Br)OCO3)N2 (centres undefined),-6,4,5,-1,38*,nt
COc1cccc(-c2nc(-c3ccccc3)nc(N3CCN(C)CC3)c2C#N)c1,-1,1,2,-1,19*,50*
Cc1nc(Cl)c(C(=O)NCc2ccccc2)c(C)c1Cl,-2,8,4,-5,2,-1
CCOC(=O)c1c(NC(=O)C(NCCN(C)C)c2ccccc2)sc2c1CCCC2 (centres undefined),nt,nt,nt,3,nt,nt
COc1ccc(S(=O)(=O)N(C)CC(=O)NCc2ccc3c(c2)OCO3)cc1,nt,nt,nt,-3,nt,nt
O=C(NNC(=O)c1cc(C(F)(F)F)cc(C(F)(F)F)c1)c1ccc(Cl)cc1,-4,nt,62*,-1,nt,-6
Cc1nn2cc(-c3cccc(Cl)c3)cnc2c1Br,1,6,2,4,16*,1
O=S(=O)(Nc1ccc(N2CCOCC2)cc1)c1ccc(F)cc1,2,10,90*,-6,3,-1
CCOCC(O)CNc1ccccc1 (centres undefined),0,1,8,1,3,-2
COc1ccc(S(=O)(=O)N2CCCCC2)cc1NC(=O)c1ccc([N+](=O)[O-])o1,-2,56*,5,-5,8,-4
N#CC(Sc1ccccn1)c1ccc(Cl)cc1Cl (centres undefined),28*,-6,40*,0,2,-1
COc1cc(C(=O)N/N=C(\C)Cc2ccccc2)cc(OC)c1OC,86*,94*,80*,84*,3,-1
O=C(N/N=C\c1c(O)ccc2ccccc12)c1ccc(Cn2cccn2)o1,10,63*,7,7,3,nt
Fc1cccc(F)c1-n1c(CN2CCCCC2)csc1=S,3,21,1,4,16*,-2
Cc1sc2nc(SCC(=O)C(C)(C)C)n(Cc3ccco3)c(=O)c2c1C,-3,-4,-1,7,35*,4
COc1ccc(S(=O)(=O)Cc2ccc(C(=O)N3CCN(c4cccc(C)c4)C(C)C3)o2)cc1 (centres undefined),-1,nt,5,5,24*,nt
